# Assay results: ChEMBL document CHEMBL1157507, “Design, synthesis, and evaluation of novel mutual prodrugs (hybrid drugs) of all-trans-retinoic acid and histone deacetylase inhibitors with enhanced anticancer activities in breast and prostate cancer cells in vitro” (J Med Chem, 2008)
# What was measured:
# [1] = tested on: MCF7; assay: Growth inhibition of human MCF7 cells after 5 days by MTT assay; format: functional; details: MCF7, 120 h
# [2] = tested on: MCF7; assay: Growth inhibition of human MCF7 cells expressing HOX-B7 after 5 days by MTT assay; format: functional; details: MCF7, 120 h
# [3] = tested on: MCF7; assay: Growth inhibition of human tamoxifen-resistant MCF7 cells after 5 days by MTT assay; format: functional; details: MCF7, 120 h
# [4] = tested on: Serum; assay: Stability in 80% human serum in 0.02 M phosphate buffer at pH 7.2 after 24 hrs; format: ADME, cell-free; details: pH 7.2, 24 h
# Procedure, shortened: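 Each agent was incubated 24 h at 37 °C in 80% human serum containing 20% 0.02 M phosphate buffer, pH 7.2. Samples were extracted and analysed by reverse-phase C18 HPLC with photodiode-array detection: 350 nm for ATRA and prodrugs, 245 nm for HDIs. The gradient ran from 20 mM ammonium acetate/methanol (50:50) to methanol at 0.8 mL/min.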
# [5] = tested on: MDA-MB-231; assay: Growth inhibition of human MDA-MB-231 cells after 5 days by MTT assay; format: functional; details: MDA-MB-231, 120 h
# [6] = tested on: PC-3; assay: Growth inhibition of human PC3 cells after 5 days by MTT assay; format: functional; details: PC-3, 120 h
# Procedure, shortened: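 PC-3 cells in RPMI 1640 with 10% FBS and 1% penicillin/streptomycin (37 °C, 5% CO2) were seeded at 2 × 10⁴/well and allowed to adhere 24 h. They were dosed over a concentration range in 10% DMSO/90% ethanol for 5 days, with drug and medium renewed on day 3. MTT (0.5 mg/mL) was added for 2 h, formazan dissolved in DMSO, and A560 read. Triplicate wells, ≥3 experiments; GI50 from nonlinear regression.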
# [7] = tested on: PC-3; assay: Growth inhibition of human PC3 cells at 20 uM after 5 days by MTT assay; format: functional; details: PC-3, 120 h
# Procedure, shortened: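 PC-3 cells in RPMI 1640 with 10% FBS were seeded at 2 × 10⁴/well, adhered 24 h, then given a single 20 µM concentration in 10% DMSO/90% ethanol for 5 days, with renewal on day 3. Growth was read by MTT (0.5 mg/mL, 2 h, formazan in DMSO, A560). Triplicate wells; at least three independent experiments.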
# [8] = tested on: MCF7; assay: Growth inhibition of long-term letrozole cultured human MCF7 cells after 5 days by MTT assay; format: functional; details: MCF7, 120 h
Compound,GI50 [1],GI50 [2],GI50 [3],Stability [4],GI50 [5],GI50 [6],inhibition at 20 µM [7],GI50 [8]
CC(=O)Nc1ccc(C(=O)Nc2ccccc2NC(=O)OCc2ccc(OC(=O)/C=C(C)/C=C/C=C(C)/C=C/C3=C(C)CCCC3(C)C)cc2)cc1,0.52 µM,8.13 µM,0.08 µM,Stable,0.02 µM,0.87 µM,,
CCCC(=O)OCc1ccc(OC(=O)/C=C(C)/C=C/C=C(C)/C=C/C2=C(C)CCCC2(C)C)cc1,,,,Stable,0.01 µM,1.02 µM,80%,
CC(=O)Nc1ccc(C(=O)Nc2ccccc2NC(=O)CNC(=O)OCOC(=O)/C=C(C)/C=C/C=C(C)/C=C/C2=C(C)CCCC2(C)C)cc1,0.25 µM,1.2 µM,0.17 µM,Stable,0.63 µM,4.27 µM,,
NCC(=O)Nc1ccccc1NC(=O)c1ccc(CNC(=O)OCc2cccnc2)cc1,,,,Stable,,,,
CC(=O)Nc1ccc(C(=O)Nc2ccccc2N)cc1 [TACEDINALINE],,,,,0.17 µM,0.29 µM,,
CCCC(=O)[O-].[Na+] [SODIUM BUTYRATE],,,,,> 1000 µM,72.4 µM,,
CC1=C(/C=C/C(C)=C/C=C/C(C)=C/C(=O)Oc2ccc(COC(=O)Nc3ccccc3NC(=O)c3ccc(CNC(=O)OCc4cccnc4)cc3)cc2)C(C)(C)CCC1,0.06 µM,0.72 µM,0.21 µM,Stable,0.17 µM,0.18 µM,,
CC1=C(/C=C/C(C)=C/C=C/C(C)=C/C(=O)O)C(C)(C)CCC1 [TRETINOIN],,,,,10.8 µM,7.6 µM,,
CC1=C(/C=C/C(C)=C/C=C/C(C)=C/C(=O)OCOC(=O)NCC(=O)Nc2ccccc2NC(=O)c2ccc(CNC(=O)OCc3cccnc3)cc2)C(C)(C)CCC1,0.15 µM,0.006 µM,0.02 µM,,0.94 µM,0.04 µM,,0.02 µM
